The source of these data is ChEMBL document CHEMBL1138808, “Synthesis and anticancer activity of simplified indenoisoquinoline topoisomerase I inhibitors lacking substituents on the aromatic rings” (2004).

The subject of assay [1] is HCT-116. Description: Growth inhibitory activity against human colon HCT116 cell line. In kind it is functional. The procedure, abridged: (§1)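 Growth inhibition in human cancer cell culture. GI50 is the concentration giving 50% growth inhibition. Compounds were tested at concentrations up to […].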
Assay [2] has as its system HOP-62. Nature of the assay: Growth inhibitory activity against human lung HOP-62 cell line. The class given is functional. The procedure, abridged:
as §1

Assay [3] has as its target T1, DNA topoisomerase 1 (Homo sapiens) (UniProt P11387).
T1 sequence (whole entry): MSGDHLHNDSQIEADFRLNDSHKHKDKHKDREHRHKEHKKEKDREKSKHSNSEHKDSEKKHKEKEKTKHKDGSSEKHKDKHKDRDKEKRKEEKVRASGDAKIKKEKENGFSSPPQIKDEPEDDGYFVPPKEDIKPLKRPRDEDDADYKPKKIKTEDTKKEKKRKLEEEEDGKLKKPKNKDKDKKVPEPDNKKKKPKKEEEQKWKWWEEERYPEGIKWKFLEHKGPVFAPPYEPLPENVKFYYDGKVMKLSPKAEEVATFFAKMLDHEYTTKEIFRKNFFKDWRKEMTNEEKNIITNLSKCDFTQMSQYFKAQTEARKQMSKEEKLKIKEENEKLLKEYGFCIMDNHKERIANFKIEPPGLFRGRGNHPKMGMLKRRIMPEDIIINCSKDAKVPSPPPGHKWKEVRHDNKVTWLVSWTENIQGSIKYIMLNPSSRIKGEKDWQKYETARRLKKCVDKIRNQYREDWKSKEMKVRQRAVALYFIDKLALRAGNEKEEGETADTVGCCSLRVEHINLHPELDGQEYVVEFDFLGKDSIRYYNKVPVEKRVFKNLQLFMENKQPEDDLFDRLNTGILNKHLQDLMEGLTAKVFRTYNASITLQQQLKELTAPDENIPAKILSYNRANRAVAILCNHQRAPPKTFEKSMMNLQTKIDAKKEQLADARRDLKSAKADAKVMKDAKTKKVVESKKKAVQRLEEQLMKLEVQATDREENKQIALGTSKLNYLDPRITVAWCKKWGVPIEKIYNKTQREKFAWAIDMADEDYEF
Nature of the assay: Induction of topoisomerase I mediated DNA cleavage; weak activity.

Assay [4] has as its system OVCAR-3. Description: Growth inhibitory activity against human ovarian OVCAR-3 cell line. In kind it is functional. The procedure, abridged: as §1
In assay [5] the test system is DU-145. Description: Growth inhibitory activity against human prostate DU-145 cell line. In kind it is functional. The procedure, abridged:
as §1

Assay [6] concerns SN12C. Nature of the assay: Growth inhibitory activity against human renal SN12C cell line. The class given is functional. The procedure, abridged:
as §1

In assay [7] the test system is UACC-62. Description: Growth inhibitory activity against human melanoma UACC-62 cell line. In kind it is functional. The procedure, abridged:
as §1

Assay [8] concerns MDA-MB-435. Description: Growth inhibitory activity against human breast MDA-MB-435 cell line. In kind it is functional. A digest of the protocol:
as §1

Assay [9] is described as follows: Growth inhibitory activity against human CNSSF-539 cell line. In kind it is functional. The procedure, abridged:
as §1

The test system of assay [10] is Panel (Carcinoma cell lines). Nature of the assay: Mean graph mid point for growth inhibition of human cancer cell lines. In kind it is functional. More on the design: unit not given here. A digest of the protocol: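 Mean graph midpoint of growth inhibition, taken across all human cancer cell lines successfully tested. Compounds were tested at concentrations up to […], and GI50 is the concentration giving 50% growth inhibition.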

For assay [11], the target named is T1, DNA topoisomerase 1 (Homo sapiens). Nature of the assay: Induction of topoisomerase I mediated DNA cleavage; Activity similar to 1 uM camptothecin.
The target is the same in assay [12]. Nature of the assay: Induction of topoisomerase I mediated DNA cleavage; Activity similar to 1 uM camptothecin; weak activity.

The GI50 is the concentration at which growth is held to half of that of the control. With `Cl.NCCCn1c2c(c3ccccc3c1=O)C(=O)c1cc3c(cc1-2)OCO3`, the GI50 in assay [1] was found to be 680 nM; in assay [2], 280 nM; in assay [4] it was 1450 nM; in [5], 60 nM; in [6] it was 190 nM; in [7], 180 nM. Also, the values for the GI50 in assay [8] and in assay [9] were 1820 nM and 430 nM, respectively. Also, the DNA cleavage entry in assay [3] is “Weak activity”. In addition, in assay [10], the “Mean graph mid point” value turned out to be 0.25.

With `O=C1c2cc3c(cc2-c2c1c1ccccc1c(=O)n2CCCBr)OCO3`, the GI50 in assay [1] is 22400 nM; in [4], 18200 nM; in [5] it was 7590 nM; in [6], 230 nM; in [8] it was 25700 nM; in assay [9] it was 370 nM. Also, in assay [3], the DNA cleavage entry is “Weak activity”. In addition, in assay [10], the “Mean graph mid point” value is listed as 9.77.

Take `O=C1c2ccccc2-c2c1c1ccccc1c(=O)n2CCCn1ccnc1`: in assay [11], the DNA cleavage entry is given as “Activity similar to 1 uM camptothecin”. In assay [9], this molecule came in with a GI50 of 2340 nM. The “Mean graph mid point” value in [10] was determined as 1.86.

On to `O=C1c2ccccc2-c2c1c1ccccc1c(=O)n2CCN1CCNCC1`, for which the GI50 was 580 nM in assay [1]; 1910 nM in assay [2]; 1120 nM in [4]; 3090 nM in [5]; 2190 nM in assay [6]; 1380 nM in assay [7]. Moreover, the GI50 in assay [8] came out at 1950 nM; in assay [9], 1990 nM. Further, the DNA cleavage entry in assay [3] is “Weak activity”. In assay [10], the “Mean graph mid point” value is 1.86.

As to `O=C1c2ccccc2-c2c1c1ccccc1c(=O)n2CCNCCO`, the GI50 is 1120 nM in assay [1]; 1620 nM in [2]; 3850 nM in assay [4]; 1280 nM in [5]; 950 nM in assay [6]; 1420 nM in assay [7]. For the same molecule, the 50% growth inhibitory concentration (GI50) stood at 2560 nM in assay [8] and 1650 nM in assay [9]. Besides, the DNA cleavage entry in assay [3] is “Weak activity”. Besides, in [10], the “Mean graph mid point” value is listed as 1.9.

In assay [9], `O=C1c2ccccc2-c2c1c1ccccc1c(=O)n2CCCl` gave a GI50 of 2240 nM. In addition, the DNA cleavage entry in [12] is “+/-”.

As to `CCn1c2c(c3cc(OC)c(OC)cc3c1=O)C(=O)c1cc3c(cc1-2)OCO3`, the GI50 was 2600 nM in assay [1]; 2200 nM in assay [2]; 3000 nM in assay [4]; 2300 nM in assay [5]; 3600 nM in assay [6]; 2100 nM in [7]. Moreover, the values for the GI50 in [8] and in assay [9] were 2600 nM and 2000 nM, respectively. Besides, the “Mean graph mid point” value in assay [10] was found to be 2.4. The DNA cleavage entry in assay [12] is given as “+/-”.
